Only a selection was taken, and hits are over-represented in it overall.
IDH1 mut inh = IDH1 R132H (human) inhibition. O75874. IDH1 R132H reductase, diaphorase/resazurin fluorescence, 60 min. inhibition, % at 10 µM. 70,000 compounds, 0.18% hits. AID 624101; in the data active means inhibition above about 34%; inconclusive means no clear call, values can overlap the other calls; inactive means below about 11%;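 further: 0% = DMSO and 100% = no enzyme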
Target sequence (O75874 whole entry R132H): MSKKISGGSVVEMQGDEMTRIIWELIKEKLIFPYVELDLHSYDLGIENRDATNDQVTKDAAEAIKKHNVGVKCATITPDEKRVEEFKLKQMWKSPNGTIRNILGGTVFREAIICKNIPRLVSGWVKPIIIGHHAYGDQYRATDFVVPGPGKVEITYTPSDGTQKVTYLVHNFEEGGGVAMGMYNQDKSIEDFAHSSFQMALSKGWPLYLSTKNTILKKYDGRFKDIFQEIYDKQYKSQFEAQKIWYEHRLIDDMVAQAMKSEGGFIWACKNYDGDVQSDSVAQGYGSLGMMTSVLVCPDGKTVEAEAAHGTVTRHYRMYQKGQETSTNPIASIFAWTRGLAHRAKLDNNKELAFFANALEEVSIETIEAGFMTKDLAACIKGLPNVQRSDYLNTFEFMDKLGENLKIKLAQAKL
GASC1 inh = blocks human GASC-1 (KDM4C) demethylase activity; 96,000 compounds, 0.15% hits; Q9H3R0; GST-KDM4C 2-372, H3K9me3 peptide, LANCE TR-FRET; inhibition, % at 12.5 µM;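 active means mean replicate inhibition above about 25%, with at least 55% of replicates also reaching it, limit read from the data, passing the limit was not always enough; inconclusive means only one of those two conditions met; inactive means neither condition met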
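Material: GST-tagged GASC-1 (JMJD2C) catalytic fragment, aa 2-372. Input: enzyme final amount 10 nM. Medium: HEPES buffer, pH 7.5, plus ascorbate. Reagent: H3K9me3 peptide substrate, Fe(II), 2-oxoglutarate. Doses: single dose. Times: reaction 30 min RT, detection step 1 h RT. Measured by: LANCE TR-FRET. Evaluation: Fall in 671/618 emission ratio as inhibition.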
T cruzi growth-1 = T. cruzi proliferation inhibition | inhibition, % at 8.34 µM | 77,000 compounds, 5.9% hits | AID 624255 | T. cruzi beta-gal in NIH3T3, GalScreen luminescence, 90 h;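 active means mean inhibition above about 93%, with at least 55% of replicates each passing it, limit read from the data, passing the limit was not always enough; inconclusive means only one of those two conditions holds; inactive means neither condition holds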
T cruzi growth-2 = blocks T. cruzi growth in NIH3T3 host cells | AID 651739 | inhibition, % at 8.35 µM | T. cruzi beta-gal in NIH3T3, GalScreen luminescence, 90 h | shares compounds with T cruzi growth-1 | 5,600 compounds, 72% hits;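 active means mean replicate inhibition above about 95% and at least 55% of replicates individually reaching it, limit read from the data; inconclusive means only one of the two criteria is met; inactive means neither criterion is met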
T cruzi growth-3 = Trypanosoma cruzi proliferation inhibition; inhibition, % at 2.09 µM; shares compounds with T cruzi growth-1; T. cruzi beta-gal in NIH3T3, GalScreen luminescence, 90 h; 5,600 compounds, 21% hits;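 active means mean inhibition above about 95%, with at least 55% of replicates also reaching it, limit read from the data; inconclusive means meets just one of the two conditions; inactive means meets neither condition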;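 further: plate controls were neutral control median for no effect and positive control median for full effect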
3T3 cytotox = kills mouse NIH/3T3 fibroblasts. 5,600 compounds, 14% hits. AID 651742. cytotoxicity (signal decrease), % at 8.35 µM. shares compounds with T cruzi growth-1. NIH/3T3 viability, CellTiter-Glo ATP luminescence, 90 h;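 active means mean signal decrease across replicates above about 35% based on untreated-well scatter, with enough replicates individually passing, limit read from the data; inconclusive means no rule stated though some were filed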;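 further: 0% = median of neutral control wells and 100% = median of positive control wells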
3T3 cytotox 2 = kills mouse NIH/3T3 fibroblasts; shares compounds with T cruzi growth-1; NIH/3T3 viability, CellTiter-Glo ATP luminescence, 90 h; inhibition, % at 24.9 µM; 5,600 compounds, 56% hits; AID 651744;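 active means mean loss of cell viability signal at or above a set limit, and enough replicates individually reaching it; inconclusive means meets only the mean limit or only the replicate share; inactive means meets neither condition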;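 further: 0% = median of neutral control wells and 100% = median of positive control wells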
Active calls of the source: *; ? = inconclusive; . = not tested or not shown.

SMILES	IDH1 mut inh	GASC1 inh	T cruzi growth-1	T cruzi growth-2	T cruzi growth-3	3T3 cytotox	3T3 cytotox 2
C[C@H]1CN([C@@H](C)CO)C(=O)c2cccc(NC(=O)c3cnccn3)c2O[C@@H]1CN(C)S(=O)(=O)c1ccc(F)cc1	0	0	.	.	.	.	.
N#C[C@@H]1[C@@H](c2ccccc2)[C@@H](CO)N1S(=O)(=O)c1ccc(-c2ccccc2)cc1	.	-4	103*	100*	26	17	20
COc1ccc(NC(=O)Nc2ccc3c(c2)C(=O)N([C@H](C)CO)C[C@H](C)[C@@H](CN(C)Cc2ccc4c(c2)OCO4)OCCCC[C@@H](C)O3)cc1	-2	0	54	.	.	.	.
C[C@@H]1CN([C@H](C)CO)C(=O)c2cc(NC(=O)Nc3ccc4c(c3)OCO4)ccc2O[C@@H](C)CCCCO[C@@H]1CN(C)Cc1ccc(Cl)c(Cl)c1	.	1	71	.	.	.	.
O=C(C[C@@H]1CC[C@H]2[C@@H](COC[C@@H](O)CN2S(=O)(=O)c2ccc(Cl)cc2)O1)NCc1ccc(Cl)c(Cl)c1	.	-1	88	.	.	.	.
CC(C)NC(=O)N1CC[C@@H]2[C@H]1c1cc(-c3cccc(F)c3)ccc1N(C)[C@H]2CO	.	-1	75	.	.	.	.
CN(C)CCCNC(=O)C[C@@H]1CC[C@@H](NS(=O)(=O)c2ccccc2)[C@@H](CO)O1	0	2	-25	.	.	.	.
C[C@@H]1CCCCO[C@@H](CN(C)Cc2ccc(C(F)(F)F)cc2)[C@H](C)CN([C@H](C)CO)C(=O)c2cc(NC(=O)Nc3ccc(C(F)(F)F)cc3)ccc2O1	2	0	82	.	.	.	.
N#C[C@H]1[C@H](c2ccc(C3=CCCCC3)cc2)[C@H](CO)N1C(=O)NC1CCCCC1	.	0	101*	97*	101*	10	69*
O=C(Nc1ccccc1F)N1CCCCN2[C@H](CO)[C@@H](c3ccc(C#Cc4cccnc4)cc3)[C@@H]2C1	.	5	99*	108*	90	21	55*
C[C@H](CO)N1C[C@H](C)[C@@H](CN(C)C(=O)Nc2ccc(C(F)(F)F)cc2)OCCCC[C@H](C)Oc2ccc(NC(=O)Nc3ccc(C(F)(F)F)cc3)cc2C1=O	.	-1	112*	112*	109*	-8	1
CC=Cc1ccc2n(c1=O)C[C@H]1[C@H](CO)[C@@H](C(=O)NCCC)[C@@H]2N1CC1CCOCC1 (mixture of isomers)	.	-1	-12	.	.	.	.
C[C@H](CO)N1C[C@H](C)[C@@H](CN(C)Cc2ccncc2)Oc2ncc(C#Cc3ccccn3)cc2C1=O	-1	4	?	108*	47	-14	7
C[C@@H]1CN([C@@H](C)CO)C(=O)c2cccc(NC(=O)c3cnccn3)c2O[C@H]1CN(C)C	2	12	.	.	.	.	.
COc1ccc(CN(C)C[C@@H]2Oc3c(NC(=O)Nc4cccc5ccccc45)cccc3C(=O)N([C@@H](C)CO)C[C@@H]2C)cc1	-1	1	55	.	.	.	.
C[C@@H]1CN([C@@H](C)CO)C(=O)c2cc(NC(=O)Nc3ccc(C(F)(F)F)cc3)ccc2O[C@@H](C)CCCCO[C@@H]1CN(C)C(=O)Nc1ccc2c(c1)OCO2	1	1	.	.	.	.	.
Cc1noc(C)c1S(=O)(=O)Nc1ccc2c(c1)C(=O)N([C@@H](C)CO)C[C@H](C)[C@H](CN(C)Cc1ccc(C(F)(F)F)cc1)OCCCC[C@@H](C)O2	4	8	101*	104*	86	-4	3
CO[C@H]1CN(C)C(=O)c2ccc(NC(C)=O)cc2OC[C@@H](C)N(CC2CC2)C[C@H]1C	0	1	16	.	.	.	.
CN1c2ccc(-c3cccc(C#N)c3)cc2[C@H]2[C@H](CCN2S(=O)(=O)c2ccccc2)[C@@H]1CO	.	-1	94	.	.	.	.
COc1ccccc1-c1ccc2c(c1)O[C@@H](CN(C)S(=O)(=O)c1ccc(C)cc1)[C@H](C)CN([C@@H](C)CO)S2(=O)=O	.	1	126*	100*	71	24	46*
COc1cccc(-c2ccc([C@@H]3[C@@H](CO)N4CCCCN(C(=O)c5ccc6c(c5)OCO6)C[C@H]34)cc2)c1	.	-2	92	.	.	.	.
O=S(=O)(N[C@@H]1CC[C@@H](CCn2cc(-c3cccc(F)c3)nn2)O[C@H]1CO)c1ccc(Cl)cc1	0	-4	54	.	.	.	.
C[C@@H]1CN([C@H](C)CO)C(=O)c2cc(NS(C)(=O)=O)ccc2O[C@@H](C)CCCCO[C@@H]1CN(C)Cc1ccncc1	-1	1	29	.	.	.	.
C[C@@H]1CN([C@@H](C)CO)C(=O)c2cc(NC(=O)Cc3ccccc3)ccc2O[C@H]1CN(C)Cc1ccc(-c2ccccc2)cc1	2	14	-11	.	.	.	.
CO[C@@H]1CN(C)C(=O)c2ccc(NC(=O)c3nc4ccccc4s3)cc2OC[C@@H](C)N(Cc2cccnc2)C[C@@H]1C	.	2	102*	109*	?	-17	43*
SMILES	IDH1 mut inh	GASC1 inh	T cruzi growth-1	T cruzi growth-2	T cruzi growth-3	3T3 cytotox	3T3 cytotox 2
C[C@@H]1CCCCO[C@@H](CN(C)Cc2ccccc2)[C@@H](C)CN([C@H](C)CO)C(=O)c2cc(NC(=O)Nc3cccc4ccccc34)ccc2O1	0	-3	.	.	.	.	.
C[C@H](NC(=O)C[C@H]1CC[C@H]2[C@@H](COC[C@@H](O)CN2C(=O)Nc2ccccc2)O1)c1ccccc1	.	-1	-13	.	.	.	.
C[C@H](CO)N1C[C@H](C)[C@H](CN(C)Cc2ccncc2)Oc2cc(C#CCN(C)C)ccc2S1(=O)=O	0	6	93	.	.	.	.
O=C([C@H]1[C@H](CO)[C@H]2Cn3c(ccc(-c4ccncc4)c3=O)[C@@H]1N2CCC(F)(F)F)N1CCCCC1	.	-1	-79	.	.	.	.
CC(C)CC#Cc1ccc2c(c1)O[C@@H](CN(C)S(=O)(=O)c1cccc(F)c1)[C@H](C)CN([C@H](C)CO)S2(=O)=O	-5	2	121*	103*	87	45*	106*
O=C(C[C@@H]1C[C@@H]2c3cc(NS(=O)(=O)c4ccc(F)cc4)ccc3O[C@@H]2[C@@H](CO)O1)NCc1ccccn1	-1	2	.	.	.	.	.
CCC(=O)N1[C@@H]2Cn3c(cccc3=O)[C@H]1[C@@H](C(=O)NCc1ccccc1)[C@@H]2CO	.	-1	17	.	.	.	.
C[C@@H]1CCCCO[C@@H](CN(C)S(=O)(=O)c2cccs2)[C@H](C)CN([C@@H](C)CO)C(=O)c2cc(NC(=O)NC3CCCCC3)ccc2O1	4	-1	93	.	.	.	.
CCCN1C[C@@H](C)[C@@H](OC)CN(C)C(=O)c2cc(NC(=O)CC)ccc2OC[C@@H]1C	0	-1	-47	.	.	.	.
O=C(Nc1ccccc1F)N1CCCCN2[C@H](CO)[C@@H](c3ccc(C#Cc4ccccc4)cc3)[C@@H]2C1	.	-2	94	.	.	.	.
C[C@@H]1CN([C@H](C)CO)S(=O)(=O)c2ccc(C3=CCCCC3)cc2O[C@@H]1CN(C)C(=O)C1CCCCC1	.	-2	127*	96*	92	30	102*
O=C(C[C@@H]1CC[C@H]2[C@@H](COC[C@H](O)CN2Cc2cccc(F)c2)O1)NCC1CCCCC1	.	1	-36	.	.	.	.
CCC(=O)N1CCCCN2[C@H](CO)[C@H](c3ccc(C#Cc4cccnc4)cc3)[C@H]2C1	.	-1	101*	100*	39	4	-11

Screens: PubChem, Broad Institute
